Source: ChEMBL document CHEMBL2321750, “Structural permutation of potent cytotoxin, polytheonamide B: discovery of cytotoxic Peptide with altered activity” (ACS Med Chem Lett, 2013)
The source made the active and inactive calls. No cut-off for these calls is given here.

Tests used:
P388 [1] = experiment: Induction of H+/Na+ exchange activity in BCECF-loaded mouse P388 cells assessed as change in intracellular pH at 125 nM measured for 1.5 hrs by spectrofluorometric analysis; format: functional, cell-based
Method in brief: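 P388 mouse leukemia cells loaded with BCECF-AM, which intracellular esterases hydrolyse to trapped BCECF. Cells were suspended in pH 7.8 MOPS buffer with 130 mM NaCl to impose a Na+ gradient. Peptides added at 0 s at 125 nM; exposure 1.5 h. Fluorescence was converted to intracellular pH using a nigericin calibration curve.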

[2] = Induction of H+/Na+ exchange activity in pyranine-encapsulated large unilamellar vesicle of egg yolk phosphatidylcholine/cholesterol at 10 uM administered 60 secs measured for 10 mins by spectrofluorometric analysis; format: physicochemical; details: 125 nM, in the assay text read “at 125 nM” for “at 10 uM”
Method in brief: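 Liposomes of EYPC/cholesterol 2:1 carrying encapsulated pyranine, prepared in HEPES buffer with 200 mM NaCl. pH gradient: 6.5 inside, 7.5 outside. Peptides added at 60 s. H+/Na+ exchange followed as pH-dependent pyranine fluorescence increase, normalized to maximal exchange induced by Triton X-100.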

P388 [3] = experiment: Cytotoxicity against mouse P388 cells assessed as cell viability after 92 hrs by XTT assay; format: functional, cell-based; details: P388, 92 h

| Activity [2] | Compound | Activity (P388 [1]) | IC50 (P388 [3]) [nM] |
| --- | --- | --- | --- |
| Not Active | CC[C@H](C)[C@H](NC(=O)[C@@H](CC(=O)NC)NC(=O)CNC(=O)[C@H](NC(=O)[C@@H](NC(=O)[C@@H](CC(=O)NC)NC(=O)[C@@H](NC(=O)[C@@H](CC(=O)NC)NC(=O)CNC(=O)CNC(=O)[C@H](C)NC(=O)[C@H](NC(=O)[C@H](CCC(=O)NC)NC(=O)[C@@H](CC(=O)NC)NC(=O)[C@@H](NC(=O)CNC(=O)[C@H](C)NC(=O)CNC(=O)[C@@H](NC(=O)[C@@H](CC(=O)NC)NC(=O)[C@H](C)NC(=O)[C@H](NC(=O)[C@H](C)N)C(C)(C)C)C(C)(C)O)C(C)(C)C)C(C)(C)O)[C@@H](C)CC)C(C)(C)C)C(C)(C)O)C(=O)N[C@H](CC(=O)NC)C(=O)N[C@H](C(=O)N[C@H](CC(=O)NC)C(=O)N[C@@H](C)C(=O)N[C@H](CC(=O)NC)C(=O)N[C@H](C(=O)N[C@H](CO)C(=O)N[C@H](C(=O)N[C@H](CC(N)=O)C(=O)N[C@@H](Cc1cn(CCNS(=O)(=O)c2cccc3c(N(C)C)cccc23)nn1)C(=O)N[C@H](CC(N)=O)C(=O)N[C@@H](CCC(N)=O)C(=O)N[C@@H](C(=O)N[C@H](C(=O)O)[C@@H](C)O)[C@H](C)O)C(C)C)C(C)C)C(C)C | inactive | 3.7 |
|  | CC[C@H](C)[C@H](NC(=O)[C@@H](CC(=O)NC)NC(=O)CNC(=O)[C@H](NC(=O)[C@@H](NC(=O)[C@@H](CC(=O)NC)NC(=O)[C@@H](NC(=O)[C@@H](CC(=O)NC)NC(=O)CNC(=O)CNC(=O)[C@H](C)NC(=O)[C@H](NC(=O)[C@H](CCC(=O)NC)NC(=O)[C@@H](CC(=O)NC)NC(=O)[C@@H](NC(=O)CNC(=O)[C@H](C)NC(=O)CN)C(C)(C)C)C(C)(C)O)[C@@H](C)CC)C(C)(C)C)C(C)(C)O)C(=O)N[C@H](CC(=O)NC)C(=O)N[C@H](C(=O)N[C@H](CC(=O)NC)C(=O)N[C@@H](C)C(=O)N[C@H](CC(=O)NC)C(=O)N[C@H](C(=O)N[C@H](CO)C(=O)N[C@H](C(=O)N[C@H](CC(N)=O)C(=O)N[C@@H](Cc1cn(CCNS(=O)(=O)c2cccc3c(N(C)C)cccc23)nn1)C(=O)N[C@H](CC(N)=O)C(=O)N[C@@H](CCC(N)=O)C(=O)N[C@@H](C(=O)N[C@H](C(=O)O)[C@@H](C)O)[C@H](C)O)C(C)C)C(C)C)C(C)C |  | > 450 |
|  | CC[C@H](C)[C@H](NC(=O)[C@@H](CC(=O)NC)NC(=O)CNC(=O)[C@H](NC(=O)[C@@H](NC(=O)[C@@H](CC(=O)NC)NC(=O)[C@@H](NC(=O)[C@@H](CC(=O)NC)NC(=O)CNC(=O)CNC(=O)[C@H](C)NC(=O)[C@H](NC(=O)[C@H](CCC(=O)NC)NC(=O)[C@@H](CC(=O)NC)NC(=O)[C@@H](NC(=O)CNC(=O)[C@H](C)NC(=O)CNC(=O)[C@@H](NC(=O)[C@H](N)CC(=O)NC)C(C)(C)O)C(C)(C)C)C(C)(C)O)[C@@H](C)CC)C(C)(C)C)C(C)(C)O)C(=O)N[C@H](CC(=O)NC)C(=O)N[C@H](C(=O)N[C@H](CC(=O)NC)C(=O)N[C@@H](C)C(=O)N[C@H](CC(=O)NC)C(=O)N[C@H](C(=O)N[C@H](CO)C(=O)N[C@H](C(=O)N[C@H](CC(N)=O)C(=O)N[C@@H](Cc1cn(CCNS(=O)(=O)c2cccc3c(N(C)C)cccc23)nn1)C(=O)N[C@H](CC(N)=O)C(=O)N[C@@H](CCC(N)=O)C(=O)N[C@@H](C(=O)N[C@H](C(=O)O)[C@@H](C)O)[C@H](C)O)C(C)C)C(C)C)C(C)C |  | > 420 |
